Screening data deposited in PubChem by several laboratories.
AI-2 QS mod = Vibrio harveyi AI-2 quorum sensing modulation | Vibrio harveyi JMH597 AI-2 luminescence/OD600 ratio, 9 h; hits give low values; strain lacks LuxN and CqsS sensors; 0 = neutral-control median | activity change, % at 7.5 µM | 0.4% of 300,000 active | AID 2094; in the data active means activity change below about -75%, passing the limit was not always enough;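 further: luminescence divided by OD600 gain over 9 h not by final OD600 alone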
Tb MetRS inh = Trypanosoma brucei MetRS inhibition. inhibition, % at 11.9 µM. 0.4% of 360,000 active. purified T. brucei MetRS, ATP depletion, Kinase-Glo luminescence;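 active means inhibition above a per-plate cutoff of the control wells' mean inhibition plus 3 SD, cut at about 5.5% in these data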;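 further: 0% = DMSO wells median and 100% = median of wells with control inhibitor compound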
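Measured by: Kinase-Glo luciferase luminescence reporting remaining unconsumed ATP. Material: purified T. brucei MetRS enzyme. Doses: 11.9 µM compound single dose, 0.9% DMSO. Medium: HEPES buffer containing pyrophosphatase, BSA, spermine, DTT. Times: 15 min preincubation, 2 h reaction, all 25 °C. Reagent: methionine, ATP and bulk E. coli tRNA.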
MsrA inh = bovine MsrA inhibition. purified bovine MsrA, absorbance read-out. inhibition, % at 15.5 µM. 0.75% of 360,000 active. AID 651718; in the data active means inhibition above about 4.5%;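 further: 0% = vehicle wells with enzyme and 100% = reference inhibitor wells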
AHR activator = activates the human aryl hydrocarbon receptor; P35869; AHR-responsive luciferase reporter cells, luminescence; activation, % at 5 µM; 2.5% of 320,000 active; in the data active means activation above about 47%;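 further: 0% = vehicle wells and 100% = reference agonist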
MsrA act = activators of bovine methionine sulfoxide reductase A | purified bovine MsrA, absorbance read-out | 0.3% of 360,000 active | AID 602163 | activation, % at 10.6 µM; in the data active means activation above about 7.5%;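 further: 0% = vehicle and 100% = reference activator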
HTR2A ag = activates the mouse 5-HT2A serotonin receptor. CHO-K1 mHTR2A beta-arrestin complementation, luminescence; percent of 30 µM serotonin response. activation, % at 7.6 µM. 0.66% of 360,000 active;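 active means activation above a run cutoff, the mean activation of all tested compounds plus 3 SD, cut at about 14% in these data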;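 further: 0% = plate median of compound wells and 100% = 30 µM serotonin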
Target sequence (P35363 whole entry, looked up): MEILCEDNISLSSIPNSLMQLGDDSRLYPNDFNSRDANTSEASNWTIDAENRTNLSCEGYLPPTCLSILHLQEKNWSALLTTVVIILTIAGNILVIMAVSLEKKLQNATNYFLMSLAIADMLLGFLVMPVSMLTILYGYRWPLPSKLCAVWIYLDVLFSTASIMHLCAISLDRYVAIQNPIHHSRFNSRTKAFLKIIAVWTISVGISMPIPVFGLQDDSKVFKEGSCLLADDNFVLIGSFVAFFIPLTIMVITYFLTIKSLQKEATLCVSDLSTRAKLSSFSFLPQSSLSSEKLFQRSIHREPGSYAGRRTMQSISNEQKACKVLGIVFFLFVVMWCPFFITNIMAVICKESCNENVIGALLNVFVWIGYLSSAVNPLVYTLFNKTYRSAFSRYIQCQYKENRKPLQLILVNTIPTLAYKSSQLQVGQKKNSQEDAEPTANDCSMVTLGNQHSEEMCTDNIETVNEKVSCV
* = called active by the depositor; · = not tested or not shown. This is a sample that favours compounds with a hit; in the whole collection about 4.4% have one here.

SMILES	AI-2 QS mod	Tb MetRS inh	MsrA inh	AHR activator	MsrA act	HTR2A ag
O=C(N/N=C/c1ccc(-c2ccccc2[N+](=O)[O-])o1)[C@H]1C[C@@H]1c1ccccc1	31	3	2	69*	-4	-5
C(=N\N1CCN(Cc2ccccc2)CC1)/c1ccccc1	17	-1	0	1	-3	-8
C(=C\c1ccccc1)/C=N/Nc1nc2ccccc2[nH]1	8	2	4	65*	-7	1
COc1cc(C(=O)NC2CCCCN(C)C2=O)cc(OC)c1OC (centres undefined)	·	·	0	·	·	·
C=CCSc1nc2sc3c(c2c(=O)n1CC)CCc1ccccc1-3	8	-1	1	56*	-5	2
Cc1nc(NC(=S)NC(=O)c2cccs2)ccc1Br	-7	1	0	71*	-2	-3
CCOc1ccc(CCNC(=O)Cn2nc(C)n3cccc3c2=O)cc1OCC	7	0	·	1	0	-1
O=C(N/N=C/c1c[nH]c2ccccc12)c1sc2ccccc2c1Cl	19	0	2	50*	-2	-6
CCOC(=O)c1[nH]c2ccccc2c1NC(=S)Nc1cc(C)ccc1C	18	0	-2	60*	-4	0
COc1ccc(-c2cc(C(=O)N3CCCC3)c3ccccc3n2)cc1OC	13	0	3	15	4	-4
CC(C)C[C@H]1COc2c(Cl)cccc2S(=O)(=O)N1Cc1ccc(F)cc1F	·	·	0	·	·	·
Nc1ncnc(N)c1NC(=O)c1cc(Cl)c(OCc2ccccc2)c(Cl)c1	·	0	0	·	-4	3
Cc1[nH]n(-c2ccccc2)c(=O)c1C(C[N+](=O)[O-])c1ccccc1Cl (centres undefined)	24	-1	0	68*	1	-5
COc1ccc(NC(=O)COC(=O)c2ccc([N+](=O)[O-])o2)cc1Cl	-89*	0	0	2	0	-3
Cc1ccc(-c2nc(N/N=C/c3ccncc3)c3ccccc3n2)cc1	21	-7	0	64*	-11	-4
CCn1c2ccccc2c2c3ncc4cccn4c3ccc21	20	1	0	66*	-2	0
CCOc1ccc(S(=O)(=O)N2CN(c3cccc(C(C)=O)c3)c3nc4ccccc4nc32)cc1	·	1	2	56*	-7	1
Cc1ccc(N2CC(C(=O)Nc3cccc(C(=O)NC4CC4)c3)CC2=O)cc1 (centres undefined)	·	0	1	-1	-2	1
Cc1cc(C(=O)N2CCC2(C)C(=O)Nc2cccc3c2CCCC3)nn1C (centres undefined)	·	0	0	·	-2	-3
CN(C)c1ccc(O)c2c1CC1CC3C(N(C)C)C(=O)C(C(N)=O)=C(O)[C@@]3(O)C(=O)C1=C2O (some centres undefined)	-120*	0	4	-1	-1	1
Cn1ncc(Cl)c1C(=O)NCc1ccc2c(c1)OCO2	25	0	-1	49*	0	8
Oc1c(C(c2ccc(Cl)cc2)N2CCCC2)cc(Cl)c2cccnc12 (centres undefined)	-121*	0	0	10	0	-13
COc1ccc(Cl)cc1C(=O)N/N=C/c1ccc(N2CCOCC2)cc1	62	0	4	53*	-3	0
O=c1oc2ccccc2nc1/C=C(\O)c1ccccc1	10	0	1	33	1	2
O=C(NCCc1ccccc1)Nc1ccc2c(c1)OCO2	12	0	-2	71*	-3	-1
SMILES	AI-2 QS mod	Tb MetRS inh	MsrA inh	AHR activator	MsrA act	HTR2A ag
Cc1ccccc1CC(=O)Nc1ccc2c(C)cc(=O)oc2c1	11	0	-1	-8	-4	1
O=C(CSc1nnc2c3ccccc3c3ccccc3c2n1)Nc1ccccc1	10	·	·	47*	·	·
CCC1(C(=O)NC(=Nc2ccccc2)Nc2ccccc2)CCOC1=O (centres undefined)	·	0	1	·	-1	6
O=C(CCCC1=NS(=O)(=O)c2ccccc2N1)NCCc1ccc(Cl)cc1	23	2	0	1	-1	0
Cc1ccc(N=c2sc(C)c(C)n2C)cc1	1	0	1	77*	-1	-6
Cc1cc(=O)oc2cc(NC(=O)c3ccccc3Cl)ccc12	7	1	1	63*	-4	-4
CCN(CC(=O)Nc1cc(S(=O)(=O)N2CCOCC2)ccc1C)Cc1ccccc1	-13	0	0	3	1	-5
CCN(c1ccccc1C)S(=O)(=O)c1nnc(NC(=O)c2ccco2)s1	15	0	3	0	-3	-1
COc1ccc(C=C2OC(=O)C(C(C)=O)=C2O)cc1	·	0	9.1*	·	-11	6
CCOc1ccccc1NC(=O)c1ccccc1-c1nc(-c2ccccc2OC)no1	14	-1	0	64*	-2	-1
COc1ccc2c3n(nc2c1)CCN=C3c1cc(Cl)c(N)c(Cl)c1	·	1	1	61*	-3	0
COc1ccccc1N1CCN(S(=O)(=O)c2cn(C)nc2C)CC1	20	0	1	1	-2	7
CCCCOCCCNC(=O)C[C@H]1C[C@@]2(C(=O)OC)C(=C[C@H](COCc3ccccc3)O[C@@H]2C)N(CCC2=CCCCC2)C1=O	·	·	-1	·	·	·
Nc1ccc(CNC(=O)OCC2c3ccccc3-c3ccccc32)cc1	9	0	0	55*	-1	2
O=S(=O)(c1ccc(F)cc1)N1CCCc2nc(-c3ccccc3)ccc21	·	·	-1	·	·	·
COC(=O)C1=C(C)N(Cc2ccccc2)C(=S)NC1c1ccc(Br)cc1 (centres undefined)	·	·	1	·	·	·
COC(=O)c1ccc(/C=N/NC(=O)CC(=O)NC2CCCCC2)cc1	20	0	0	15	-1	1
CSc1cccc(N2CC(C(=O)Nc3cccc(S(=O)(=O)N4CCCC4)c3)CC2=O)c1 (centres undefined)	-3	0	-1	2	-2	-3
Cn1cc(SCC(=O)NC2CCCC2)c2ccccc21	20	0	-1	3	-4	5
CCCc1ccc(OCc2ccc(C(=O)NN)o2)c(OC)c1	29	-1	0	56*	-4	-6
CC(=O)Nc1c(Br)cc2c(c1Br)Cc1cc([N+](=O)[O-])ccc1-2	·	0	1	·	-3	-4
COc1ccc(/C=C2\Oc3cc(OCC(=O)N4CCC[C@H]4C(=O)O)ccc3C2=O)cc1OC	18	-2	·	-1	-7	4
NC(=O)c1c(NC(=O)c2ccc(F)cc2Cl)sc2c1CCC2	7	-1	0	56*	-2	0
C#CCNC(=O)C1=C[C@H](c2cn(C(C)=O)c3ccccc23)C[C@H](OCc2ccc(CO)cc2)O1	4	0	1	41	0	4
COc1ccc(NC(=S)NNC(=O)c2ccccc2OC(F)F)cc1	15	0	1	118*	-3	1
O=C(COC(=O)Cc1n[nH]c(=O)c2ccccc12)NNC(=O)c1ccc(Cl)cc1	·	0	0	23	1	-23
CC(C)c1ccc(-n2cnn(-c3ncccc3[N+](=O)[O-])c2=O)cc1	21	0	0	51*	-3	-3
CCC(c1nnnn1Cc1ccc(F)cc1)N(CCCO)Cc1cc2cc3c(cc2[nH]c1=O)OCO3 (centres undefined)	23	4	2	73*	-6	-1
